ChEMBL document CHEMBL5724801, “EUbOPEN Chemogenomics Library - Multiplex” (2024)
Several values for one entry are separate records, joined by “and”; a condition that tells them apart may be missing. Identical values can stand only once.

System: HEK-293T
Assay: Multiplex assay against HEK293T
Type: toxicity, cell-based
Conditions: human
How it was run: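 Imaging took place on a CQ1 microscope at 37°C and 5% CO2 once compound had been added to live cells stained at seeding with Hoechst33342, BioTracker Green Microtubule Cytoskeleton Dye, MitoTracker Red and Annexin V Alexa Fluor 680. CellPathfinder machine-learning gating classed cells as Hoechst high-intensity objects or normal cells, classed normal cells as having healthy, pyknosed or fragmented nuclei, and classed pyknosed cells as mitotic or apoptotic. Tubulin, mitochondrial-mass and membrane-permeability phenotypes are per cents of the healthy-nucleus cells.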

[1] = 12 h, 1 µM, compound concentration 1 uM
[2] = 12 h, 10 µM, compound concentration 10 uM
[3] = 24 h, 1 µM, compound concentration 1 uM
[4] = 24 h, 10 µM, compound concentration 10 uM
[5] = 48 h, 1 µM, compound concentration 1 uM
[6] = 48 h, 10 µM, compound concentration 10 uM

## S=c1[nH]nc(-c2cccs2)n1-c1ccccc1
[1]
  Population Apoptotic (%): 14.62% and 11.2%
  Population Fragmented Nuclei (%): 2.05% and 4.52%
  Population Hoechst High Intensity Objects (%): 1.01% and 0%
  Population Membrane Permeable-Phenotype (%): 0% and 4.35%
  Population Mitochondria Different-Phenotype (%): 35.03% and 21.74%
  Population Mitotic Cells (%): 85.38% and 88.8%
  Population Normal (%): 98.99% and 100%
  Population Pyknosed Nuclei (%): 44.37% and 80.65%
  Total Cell Count: 296 and 155
[2]
  Population Apoptotic (%): 8.82% and 18.42%
  Population Fragmented Nuclei (%): 0.89% and 2.82%
  Population Hoechst High Intensity Objects (%): 0%
  Population Membrane Permeable-Phenotype (%): 0%
  Population Mitotic Cells (%): 91.18% and 81.58%
  Population Normal (%): 100%
  Population Pyknosed Nuclei (%): 40.24% and 80.28%
  Population Tubulin-Different-Phenotype (%): 9.05% and 25%
  Total Cell Count: 338 and 142
[3]
  Population Apoptotic (%): 11.36% and 17.16%
  Population Fragmented Nuclei (%): 1.73% and 2.2%
  Population Hoechst High Intensity Objects (%): 0.76% and 0%
  Population Membrane Permeable-Phenotype (%): 0.26% and 2.27%
  Population Mitochondria Different-Phenotype (%): 13.46% and 15.91%
  Population Mitotic Cells (%): 88.64% and 82.84%
  Population Normal (%): 99.24% and 100%
  Population Pyknosed Nuclei (%): 25.38% and 73.63%
  Population Tubulin-Different-Phenotype (%): 8.97% and 6.82%
  Total Cell Count: 524 and 182
[4]
  Population Apoptotic (%): 17.95% and 22%
  Population Fragmented Nuclei (%): 1.78% and 2.9%
  Population Hoechst High Intensity Objects (%): 0%
  Population Membrane Permeable-Phenotype (%): 0.53% and 0%
  Population Mitochondria Different-Phenotype (%): 11.35% and 2.94%
  Population Mitotic Cells (%): 82.05% and 78%
  Population Normal (%): 100%
  Population Tubulin-Different-Phenotype (%): 9.76% and 8.82%
[5]
  Population Fragmented Nuclei (%): 2.52% and 0.96%
  Population Healthy Nuclei (%): 87.46% and 66.83%
  Population Hoechst High Intensity Objects (%): 0.07% and 0%
  Population Membrane Permeable-Phenotype (%): 4.24% and 5.04%
  Population Mitochondria Different-Phenotype (%): 13.4% and 16.55%
  Population Mitotic Cells (%): 94.07% and 77.61%
  Population Normal (%): 99.93% and 100%
[6]
  Population Apoptotic (%): 10.32% and 16.67%
  Population Fragmented Nuclei (%): 2.79% and 3.68%
  Population Healthy Nuclei (%): 86.89% and 63.19%
  Population Hoechst High Intensity Objects (%): 0%
  Population Membrane Permeable-Phenotype (%): 5.38% and 1.94%
  Population Mitochondria Different-Phenotype (%): 11.04% and 20.39%
  Population Mitotic Cells (%): 89.68% and 83.33%
  Population Normal (%): 100%

## O=C1N=C(NCc2cccs2)S/C1=C\c1ccc2ncccc2c1
[1]
  Population Apoptotic (%): 11.2% and 8.04%
  Population Fragmented Nuclei (%): 4.18% and 2.19%
  Population Hoechst High Intensity Objects (%): 0%
  Population Membrane Permeable-Phenotype (%): 0%
  Population Mitochondria Different-Phenotype (%): 30.06% and 18.18%
  Population Mitotic Cells (%): 88.8% and 91.96%
  Population Normal (%): 100%
  Population Pyknosed Nuclei (%): 40.19% and 81.75%
  Total Cell Count: 311 and 137
[2]
  Population Apoptotic (%): 10.71% and 8.85%
  Population Fragmented Nuclei (%): 2.55% and 5.49%
  Population Healthy Nuclei (%): 68.88% and 25.61%
  Population Hoechst High Intensity Objects (%): 0%
  Population Membrane Permeable-Phenotype (%): 1.48% and 0%
  Population Mitochondria Different-Phenotype (%): 19.26% and 9.52%
  Population Mitotic Cells (%): 89.29% and 91.15%
  Population Normal (%): 100%
  Population Pyknosed Nuclei (%): 28.57% and 68.9%
  Population Tubulin-Different-Phenotype (%): 25.93% and 59.52%
  Total Cell Count: 392 and 164
[3]
  Population Apoptotic (%): 19.59% and 9.09%
  Population Fragmented Nuclei (%): 2.82% and 3.6%
  Population Healthy Nuclei (%): 74.35% and 33.09%
  Population Hoechst High Intensity Objects (%): 0%
  Population Membrane Permeable-Phenotype (%): 0.63% and 2.17%
  Population Mitochondria Different-Phenotype (%): 8.54% and 19.57%
  Population Mitotic Cells (%): 80.41% and 90.91%
  Population Normal (%): 100%
  Population Pyknosed Nuclei (%): 22.82% and 63.31%
  Population Tubulin-Different-Phenotype (%): 10.76% and 13.04%
[4]
  Population Apoptotic (%): 34.38% and 21.57%
  Population Fragmented Nuclei (%): 2.01% and 4.43%
  Population Healthy Nuclei (%): 73.87% and 31.01%
  Population Hoechst High Intensity Objects (%): 0%
  Population Membrane Permeable-Phenotype (%): 0% and 4.08%
  Population Mitochondria Different-Phenotype (%): 26.19% and 16.33%
  Population Mitotic Cells (%): 65.62% and 78.43%
  Population Normal (%): 100%
  Population Pyknosed Nuclei (%): 24.12% and 64.56%
  Population Tubulin-Different-Phenotype (%): 55.78% and 20.41%
  Total Cell Count: 398 and 158
[5]
  Population Apoptotic (%): 12.66% and 16.95%
  Population Fragmented Nuclei (%): 2.96% and 1.01%
  Population Healthy Nuclei (%): 86.89% and 69.35%
  Population Hoechst High Intensity Objects (%): 0% and 0.5%
  Population Membrane Permeable-Phenotype (%): 4.14% and 2.17%
  Population Mitochondria Different-Phenotype (%): 20.41% and 24.64%
  Population Mitotic Cells (%): 87.34% and 83.05%
  Population Normal (%): 100% and 99.5%
  Population Pyknosed Nuclei (%): 10.15% and 29.65%
[6]
  Population Apoptotic (%): 37.04% and 39.66%
  Population Fragmented Nuclei (%): 1.79% and 5.23%
  Population Healthy Nuclei (%): 91.3% and 56.86%
  Population Hoechst High Intensity Objects (%): 0%
  Population Membrane Permeable-Phenotype (%): 0.84% and 2.3%
  Population Mitochondria Different-Phenotype (%): 87.68% and 60.92%
  Population Mitotic Cells (%): 62.96% and 60.34%
  Population Normal (%): 100%
  Total Cell Count: 391 and 153

## CCn1c(-c2nc3cc(C(=O)N4CCCC(N)C4)ccc3n2C)cc2ccccc21.Cl (configuration not stated)
[1]
  Population Fragmented Nuclei (%): 9% and 5% and 1.84% and 3.31%
  Population Hoechst High Intensity Objects (%): 7% and 6% and 0%
  Population Membrane Permeable-Phenotype (%): 0%
  Population Mitochondria Different-Phenotype (%): 52% [middle of 4 runs]
  Population Mitotic Cells (%): 87.4% [middle of 4 runs]
  Population Normal (%): 92% and 93% and 100%
  Total Cell Count: 351 [middle of 4 runs]
[2]
  Population Fragmented Nuclei (%): 8% and 6% and 2.45% and 0.66%
  Population Hoechst High Intensity Objects (%): 8% [middle of 4 runs]
  Population Membrane Permeable-Phenotype (%): 0% and 0.78%
  Population Mitotic Cells (%): 46% and 86.32% and 69.7%
  Population Normal (%): 88% and 91% and 99.7% and 100%
  Population Tubulin-Different-Phenotype (%): 66.67% [middle of 4 runs]
  Total Cell Count: 398 [middle of 4 runs]
[3]
  Population Fragmented Nuclei (%): 9% and 1.41% and 1.3%
  Population Healthy Nuclei (%): 79% [middle of 4 runs]
  Population Hoechst High Intensity Objects (%): 6% and 4% and 0.2% and 0%
  Population Membrane Permeable-Phenotype (%): 0% and 1.42% and 4.76%
  Population Mitochondria Different-Phenotype (%): 37% [middle of 4 runs]
  Population Mitotic Cells (%): 64% and 60% and 92.7% and 77.27%
  Population Normal (%): 93% and 95% and 99.8% and 100%
  Population Tubulin-Different-Phenotype (%): 22% and 14% and 16.24% and 11.9%
[4]
  Population Apoptotic (%): 51% and 40% and 33.59% and 49.56%
  Population Hoechst High Intensity Objects (%): 12% and 9% and 0%
  Population Membrane Permeable-Phenotype (%): 1% and 0% and 0.79%
  Population Mitochondria Different-Phenotype (%): 72% [middle of 4 runs]
  Population Mitotic Cells (%): 48% and 59% and 66.41% and 50.44%
  Population Normal (%): 87% and 90% and 100%
  Population Tubulin-Different-Phenotype (%): 64% and 58% and 63.64% and 33.33%
[5]
  Population Fragmented Nuclei (%): 12% [middle of 4 runs]
  Population Healthy Nuclei (%): 79% and 81% and 86.51% and 57.44%
  Population Hoechst High Intensity Objects (%): 5% and 4% and 0%
  Population Membrane Permeable-Phenotype (%): 1% and 0% and 6.55% and 0.89%
  Population Mitochondria Different-Phenotype (%): 28% [middle of 4 runs]
  Population Mitotic Cells (%): 79% and 85% and 95.24% and 75.9%
  Population Normal (%): 94% and 95% and 100%
[6]
  Population Apoptotic (%): 50% and 52% and 28.06% and 40.68%
  Population Healthy Nuclei (%): 73% and 79% and 77.55% and 60.49%
  Population Membrane Permeable-Phenotype (%): 0% and 1.26% and 2.04%
  Population Mitochondria Different-Phenotype (%): 65% and 71% and 79.5% and 83.67%
  Population Mitotic Cells (%): 49% and 47% and 71.94% and 59.32%
  Population Normal (%): 84% and 91% and 99.86% and 97.59%

## COc1cc2ncnc(Nc3ccc(Oc4ccccc4)cc3C)c2cc1OC.Cl
[1]
  Population Apoptotic (%): 9.24% and 8.93%
  Population Fragmented Nuclei (%): 2.79% and 1.37%
  Population Healthy Nuclei (%): 50.51% and 21.92%
  Population Hoechst High Intensity Objects (%): 0%
  Population Membrane Permeable-Phenotype (%): 1.51% and 0%
  Population Mitochondria Different-Phenotype (%): 24.62% and 9.38%
  Population Mitotic Cells (%): 90.76% and 91.07%
  Population Normal (%): 100%
  Population Pyknosed Nuclei (%): 46.7% and 76.71%
  Population Tubulin-Different-Phenotype (%): 6.53% and 18.75%
  Total Cell Count: 394 and 146
[2]
  Population Apoptotic (%): 10.53% and 18.75%
  Population Fragmented Nuclei (%): 1.92% and 2.05%
  Population Hoechst High Intensity Objects (%): 0%
  Population Membrane Permeable-Phenotype (%): 0.6% and 0%
  Population Mitochondria Different-Phenotype (%): 17.86% and 20%
  Population Mitotic Cells (%): 89.47% and 81.25%
  Population Normal (%): 100%
  Population Pyknosed Nuclei (%): 52.05% and 87.67%
  Total Cell Count: 365 and 146
[3]
  Population Apoptotic (%): 18.7% and 16.84%
  Population Fragmented Nuclei (%): 0.78% and 1.86%
  Population Healthy Nuclei (%): 80.12% and 39.13%
  Population Hoechst High Intensity Objects (%): 0%
  Population Membrane Permeable-Phenotype (%): 2.13% and 1.59%
  Population Mitochondria Different-Phenotype (%): 8.53% and 7.94%
  Population Mitotic Cells (%): 81.3% and 83.16%
  Population Normal (%): 100%
  Population Tubulin-Different-Phenotype (%): 10.85% and 3.17%
[4]
  Population Apoptotic (%): 30.37% and 35.11%
  Population Fragmented Nuclei (%): 2.24% and 2.6%
  Population Hoechst High Intensity Objects (%): 0.22% and 0%
  Population Membrane Permeable-Phenotype (%): 0.66% and 0%
  Population Mitochondria Different-Phenotype (%): 13.58% and 21.05%
  Population Mitotic Cells (%): 69.63% and 64.89%
  Population Normal (%): 99.78% and 100%
  Population Pyknosed Nuclei (%): 30.2% and 85.06%
  Total Cell Count: 448 and 154
[5]
  Population Fragmented Nuclei (%): 2.53% and 2.04%
  Population Healthy Nuclei (%): 85.42% and 68.88%
  Population Hoechst High Intensity Objects (%): 0.14% and 0%
  Population Membrane Permeable-Phenotype (%): 4.9% and 2.96%
  Population Mitochondria Different-Phenotype (%): 14.29% and 17.78%
  Population Mitotic Cells (%): 92.22% and 73.68%
  Population Normal (%): 99.86% and 100%
  Population Pyknosed Nuclei (%): 12.06% and 29.08%
[6]
  Population Apoptotic (%): 20.37% and 26.73%
  Population Fragmented Nuclei (%): 1.69% and 2.03%
  Population Healthy Nuclei (%): 77.27% and 46.7%
  Population Hoechst High Intensity Objects (%): 0%
  Population Membrane Permeable-Phenotype (%): 2.35% and 1.09%
  Population Mitochondria Different-Phenotype (%): 53.61% and 47.83%
  Population Mitotic Cells (%): 79.63% and 73.27%
  Population Normal (%): 100%
  Population Pyknosed Nuclei (%): 21.04% and 51.27%
